Measurements published in ChEMBL document CHEMBL1156051, “Synthesis and evaluation of lysophosphatidylserine analogues as inducers of mast cell degranulation. Potent activities of lysophosphatidylthreonine and its 2-deoxy derivative” (J Med Chem, 2009).
Activity calls are given as the source filed them. No cut-off for these calls is given here.

Assays:
[1] = molecular target: Probable G-protein coupled receptor 34 (Mus musculus) (UniProt Q9R1K6); assay: Activation of mouse GPR34 expressed in CHOK1 cells assessed as increase in intracellular calcium level by spectrofluorimetry; format: functional, cell-based; conditions: CHO-K1
Summary of the method: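 Fura-2-loaded CHO-K1 cells stably expressing flag-tagged GPR34 (G418 selection, then anti-flag immunomagnetic positive selection), stimulated with analogue at 2 μM; [Ca2+]i read fluorometrically as ratio of 500 nm emission at 340/380 nm excitation.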

Mast cell [2] = assay: Induction of Wistar rat peritoneal mast cell degradation assessed as concanavalin A-induced histamine release after 15 mins fluorometric assay; format: functional, cell-based; conditions: 0.25 h
Summary of the method: (§1)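 Peritoneal mast cells at 5 × 10^4/mL in HEPES-buffered Tyrode stimulated with analogue plus 100 μg/mL concanavalin A for 15 min at 37 C. Supernatant histamine measured fluorometrically and expressed as percent of total cell histamine. Means ± SE of three independent experiments.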

[3] = molecular target: Probable G-protein coupled receptor 34 (Mus musculus) (UniProt Q9R1K6); assay: Activation of mouse GPR34 expressed in CHOK1 cells assessed as inhibition of forskolin-induced cAMP production at 0.01 to 10 uM after 30 mins by EIA; format: functional, cell-based; conditions: CHO-K1
Summary of the method: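 CHO-K1 stably expressing flag-tagged mouse GPR34, cultured overnight, pretreated 20 min with 0.5 mM IBMX, then costimulated with analogue plus 25 μM forskolin for 30 min at 37 C; cAMP measured by EIA, level without ligand set as 100%.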

Rattus norvegicus [4] = assay: Effect on hypothermic effect in Wistar rat assessed as reduction in rectal temperature at 20 to 200 ug, iv measured every 5 to 10 mins for 60 mins; format: functional, organism-based
Summary of the method: (§2)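 Analogue suspended in PBS with 0.1% BSA and injected iv into C57BL/6 mice or Wistar rats; rectal temperature recorded by probe every 5 or 10 min for 60 min. Means of three independent experiments.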

CHO-K1 [5] = assay: Inhibition of forskolin-induced cAMP production in CHOK1 cells at 0.01 to 10 uM after 30 mins by EIA; format: functional, cell-based; conditions: Cricetulus griseus
Summary of the method: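 Mock-transfected CHO-K1 cells were cultured overnight and pretreated 20 min with 0.5 mM IBMX, then costimulated with analogue and 25 μM forskolin for 30 min at 37 C; accumulated cAMP was measured by EIA.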

Mus musculus [6] = assay: Effect on hypothermic effect in C57BL/6 mouse assessed as reduction in rectal temperature at 25 to 100 ug, iv measured every 5 to 10 mins for 60 mins; format: functional, organism-based; summary of the method: as §2
Mast cell [7] = assay: Induction of C57BL/6 mouse peritoneal mast cell degradation assessed as concanavalin A-induced histamine release after 15 mins fluorometric assay; format: functional, cell-based; conditions: C57BL/6, Mast cell, 0.25 h
Summary of the method: (§3)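 Peritoneal mast cells at 5 × 10^4/mL in HEPES-buffered Tyrode stimulated with analogue plus 10 μg/mL concanavalin A for 15 min at 37 C. Supernatant histamine measured fluorometrically and expressed as percent of total cell histamine. Means ± SE of three independent experiments.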

CHO-K1 [8] = assay: Increase in MAPK level in CHOK1 cells at 0.01 to 10 uM by Western blotting; format: functional, cell-based; conditions: Cricetulus griseus
Summary of the method: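 Serum-starved mock (empty vector) transfected CHO-K1 cells were stimulated for 5 min at 37 C and cooled on ice to stop. Lysates (6 μg protein) were Western blotted for phospho- and total p42/p44 MAP kinase.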

Mast cell [9] = assay: Induction of Wistar rat peritoneal mast cell degradation assessed as anti-DNP IgE-induced histamine release at 0.01 to 10 uM after 15 mins fluorometric assay; format: functional, cell-based
[10] = molecular target: Probable G-protein coupled receptor 34 (Mus musculus) (UniProt Q9R1K6); assay: Activation of mouse GPR34 expressed in CHOK1 cells assessed as phosphorylated ERK level at 0.01 to 10 uM by Western blotting; format: cell-based; conditions: CHO-K1
Summary of the method: (§4)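 Serum-starved CHO-K1 cells stably expressing flag-tagged GPR34 were stimulated with analogue for 5 min at 37 C and stopped by rapid cooling on ice. Lysates (6 μg protein) were Western blotted with antibodies to phospho-p42/p44 and total p42/p44 MAP kinase. Mock-transfected cells served as control.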

Mast cell [11] = assay: Stimulation of mouse bone marrow-derived mast cell degranulation; format: functional, cell-based
[12] = molecular target: Probable G-protein coupled receptor 34 (Mus musculus) (UniProt Q9R1K6); assay: Activation of mouse GPR34 expressed in CHOK1 cells assessed as total ERK level at 0.01 to 10 uM by Western blotting; format: cell-based; conditions: CHO-K1; summary of the method: as §4
Mus musculus [13] = assay: Effect on hypothermic effect in mast cell-deficient WBB6F1 mouse assessed as reduction in rectal temperature at 10 ug, iv measured every 5 to 10 mins for 60 mins; format: functional, organism-based
Summary of the method: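 W/Wv mast cell-deficient mice, with C57BL/6 as comparison, were given 10 μg iv in PBS containing 0.1% BSA. Rectal temperature was monitored every 5 or 10 min for 60 min. Three independent experiments.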

[14] = Cytotoxicity against concanavalin A-stimulated Wistar rat peritoneal mast cells assessed as LDH release at 50 uM; format: cell-based
CHO-K1 [15] = assay: Increase in intracellular calcium level in CHOK1 cells by spectrofluorimetry; format: functional, cell-based; conditions: Cricetulus griseus
Summary of the method: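 Fura-2-loaded mock-transfected CHO-K1 cells were stimulated at 2 μM; [Ca2+]i read as 500 nm emission ratio at 340/380 nm excitation.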

Mus musculus [16] = assay: Effect on hypothermic effect in iv dosed C57BL/6 mouse assessed as reduction in rectal temperature measured every 5 to 10 mins for 60 mins; format: functional, organism-based
Summary of the method: (§5)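 Analogue suspended in PBS with 0.1% BSA and given intravenously; rectal temperature read with a rectal probe every 5 or 10 min for 60 min. Means ± SE of three independent experiments.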

Rattus norvegicus [17] = assay: Effect on hypothermic effect in iv dosed Wistar rat assessed as reduction in rectal temperature measured every 5 to 10 mins for 60 mins; format: functional, organism-based; summary of the method: as §5
Mast cell [18] = assay: Induction of C57BL/6 mouse peritoneal mast cell degradation assessed as concanavalin A-induced histamine release at 0.01 to 10 uM after 15 mins fluorometric assay; format: functional, cell-based; summary of the method: as §3
Mast cell [19] = assay: Induction of Wistar rat peritoneal mast cell degradation assessed as concanavalin A-induced histamine release at 0.01 to 10 uM after 15 mins fluorometric assay; format: functional, cell-based; summary of the method: as §1
Mus musculus [20] = assay: Increase in plasma histamine level in iv dosed C57BL/6 mouse after 2 mins by EIA; format: functional, organism-based
Summary of the method: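 Mice injected i.v. with analogue in PBS with 0.1% BSA; blood taken 2 min after injection and plasma histamine measured by enzyme immunoassay. Means ± SE of three independent experiments.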

[21] = system: G protein-coupled receptor 34 (Mus musculus); assay: Activation of mouse GPR34 expressed in CHOK1 cells assessed as increase in intracellular calcium level by spectrofluorimetry; conditions: CHO-K1
[22] = system: G protein-coupled receptor 34 (Mus musculus); assay: Activation of mouse GPR34 expressed in CHOK1 cells assessed as phosphorylated ERK level at 0.01 to 10 uM by Western blotting; conditions: CHO-K1
Rattus norvegicus [23] = assay: Effect on hypothermic effect in Wistar rat assessed as reduction in rectal temperature at 20 to 100 ug, iv measured every 5 to 10 mins for 60 mins; format: functional, organism-based; summary of the method: as §5
Mast cell [24] = assay: Ratio of lysophosphatidylserine EC50 to compound EC50 for induction of concanavalin A-stimulated C57BL/6 mouse peritoneal mast cell […] associated histamine release; format: functional
Rattus norvegicus [25] = species: Rattus norvegicus; assay: Ratio of compound activity over lysophosphatidylserine activity for induction of hypothermic effect in Wistar rat; format: functional
Mast cell [26] = assay: Induction of Wistar rat peritoneal mast cell degranulation assessed as concanavalin A-induced histamine release at 0.03 uM pretreated for 15 mins measured after washout with 0.5% fatty acid-free BSA by fluorometric assay; format: functional, cell-based
Summary of the method: (§6)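 Rat peritoneal mast cells preincubated with analogue, then washed with buffer containing 0.01% or 0.5% fatty-acid-free BSA. Cells then challenged with concanavalin A, and histamine release measured.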

[27] = system: G protein-coupled receptor 34 (Mus musculus); assay: Activation of mouse GPR34 expressed in CHOK1 cells assessed as total ERK level at 0.01 to 10 uM by Western blotting; conditions: CHO-K1
Mast cell [28] = assay: Ratio of lysophosphatidylserine EC50 to compound EC50 for induction of concanavalin A-stimulated Wistar rat peritoneal mast cell […] associated histamine release; format: functional
Mus musculus [29] = species: Mus musculus; assay: Ratio of compound activity over lysophosphatidylserine activity for induction of hypothermic effect in C57BL/6 mouse; format: functional
Mast cell [30] = assay: Ratio of compound activity over lysophosphatidylserine activity for induction of anti-DNP IgE-stimulated Wistar rat peritoneal mast cell […] associated histamine release; format: functional
Mus musculus [31] = assay: Effect on hypothermic effect in C57BL/6 mouse assessed as reduction in rectal temperature at 1 to 5 ug, iv measured every 5 to 10 mins for 60 mins; format: functional, organism-based; summary of the method: as §5
Mast cell [32] = assay: Induction of Wistar rat peritoneal mast cell degranulation assessed as concanavalin A-induced histamine release at 0.03 uM pretreated for 15 mins measured after washout with 0.01% fatty acid-free BSA by fluorometric assay; format: functional, cell-based; summary of the method: as §6

Probable G-protein coupled receptor 34 (Mus musculus), sequence (Q9R1K6 whole entry): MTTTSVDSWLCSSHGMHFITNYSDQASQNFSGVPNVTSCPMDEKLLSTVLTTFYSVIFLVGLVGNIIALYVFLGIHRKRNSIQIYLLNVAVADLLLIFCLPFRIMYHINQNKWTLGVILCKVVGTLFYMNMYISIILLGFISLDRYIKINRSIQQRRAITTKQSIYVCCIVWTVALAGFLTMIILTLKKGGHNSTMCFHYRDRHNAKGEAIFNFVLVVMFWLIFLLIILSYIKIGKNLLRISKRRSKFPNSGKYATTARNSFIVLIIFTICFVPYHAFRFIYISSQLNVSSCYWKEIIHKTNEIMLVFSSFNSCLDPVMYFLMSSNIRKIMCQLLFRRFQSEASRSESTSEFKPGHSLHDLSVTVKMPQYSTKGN

## CCCCCCCCCCCCCCCCCC(=O)OC[C@@H](O)COP(=O)(O)OC[C@H](N)C(=O)O
[1]
  Activity: Active
Mast cell [2]
  EC50: 400 nM
[3]
  Activity: Active
Rattus norvegicus [4]
  Activity: Active
CHO-K1 [5]
  Activity: inactive
Mus musculus [6]
  Activity: Active
Mast cell [7]
  EC50: 100 nM
CHO-K1 [8]
  Activity: inactive
Mast cell [9]
  Activity: Active
[10]
  Activity: Active
Mast cell [11]
  Activity: inactive
[12]
  Activity: Active
Mus musculus [13]
  Activity: inactive
[14]
  Activity: Non-toxic
CHO-K1 [15]
  Activity: inactive

## CCCCCCCCCCCCCCCC(=O)OCCCOP(=O)(O)O[C@H](C)[C@@H](N)C(=O)O
Mast cell [2]
  EC50: > 10000 nM
Mus musculus [16]
  Activity: inactive
Rattus norvegicus [17]
  Activity: inactive

## CCCCCCCCCCCC(=O)OC[C@@H](O)COP(=O)(O)O[C@H](C)[C@H](N)C(=O)O
Mast cell [2]
  EC50: 150 nM
Mast cell [7]
  EC50: 50 nM

## CCCCCCCCCCCCCCCCCC(=O)OCCCOP(=O)(O)OC[C@H](N)C(=O)O
Mast cell [2]
  EC50: 500 nM
Mast cell [7]
  EC50: 40 nM

## CCCCCCCCCCCCCCCCCC(=O)OC[C@@H](O)COP(=O)(O)O[C@@H](C)[C@H](N)C(=O)O
Mast cell [2]
  EC50: 2000 nM
Mast cell [7]
  EC50: 200 nM
Mus musculus [16]
  Activity: inactive
Rattus norvegicus [17]
  Activity: inactive

## CCCCCCCCCCCCCCCCCC(=O)OC[C@@H](COP(=O)(O)OC[C@H](N)C(=O)O)OC
Mast cell [2]
  EC50: 5000 nM

## CCCCCCCCCCCCCCCCCC(=O)OC[C@@H](O)COP(=O)(O)O[C@@H]1CCN[C@H]1C(=O)O
Mast cell [2]
  EC50: > 10000 nM
Mast cell [18]
  Activity: inactive
Mast cell [19]
  Activity: inactive

## CCCCCCCCCCCCCCCCCC(=O)OCCCOP(=O)(O)O[C@H](C)[C@H](N)C(=O)O
Mast cell [2]
  EC50: 100 nM
Mast cell [18]
  Activity: Active
Mast cell [7]
  EC50: 7 nM
Mus musculus [16]
  Activity: Active
Mus musculus [20]
  Activity: Active
Mus musculus [13]
  Activity: inactive
Mast cell [19]
  Activity: Active

## CCCCCCCCCCCCCCCCCC(=O)OC[C@@H](O)COP(=O)(O)O[C@H]1CN[C@@H](C(=O)O)C1
Mast cell [2]
  EC50: > 10000 nM
Mast cell [18]
  Activity: inactive
Mast cell [19]
  Activity: inactive

## CCCCCCCCCCCCCCCCCC(=O)OC[C@@H](O)COP(=O)(O)O[C@@H]1CN[C@@H](C(=O)O)C1
Mast cell [2]
  EC50: > 10000 nM
Mast cell [18]
  Activity: inactive
Mast cell [19]
  Activity: inactive

## CCCCCCCCCCCCCCCCCC(=O)OC[C@@H](O)COP(=O)(O)O[C@H](C)[C@H](N)C(=O)O
[21]
  Activity: inactive
[22]
  Activity: inactive
Rattus norvegicus [23]
  Activity: Active
Mast cell [24]
  Ratio EC50: 10
Rattus norvegicus [25]
  Ratio: 50
Mast cell [26]
  Activity: inactive
[1]
  Activity: inactive
Mast cell [2]
  EC50: 40 nM
Mast cell [18]
  Activity: Active
[27]
  Activity: inactive
Mast cell [28]
  Ratio EC50: 10
[3]
  Activity: inactive
CHO-K1 [5]
  Activity: inactive
Mast cell [7]
  EC50: 10 nM
CHO-K1 [8]
  Activity: inactive
Mus musculus [20]
  Activity: Active
Mus musculus [29]
  Ratio: 20
Mast cell [30]
  Ratio: 10
Mast cell [9]
  Activity: Active
Mus musculus [31]
  Activity: Active
[10]
  Activity: inactive
Mast cell [32]
  Activity: Active
[12]
  Activity: inactive
[14]
  Activity: Non-toxic
CHO-K1 [15]
  Activity: inactive
Mast cell [19]
  Activity: Active

## CCCCCCCCCCCCCCCC(=O)OC[C@@H](O)COP(=O)(O)O[C@H](C)[C@H](N)C(=O)O
Mast cell [2]
  EC50: 40 nM
Mast cell [7]
  EC50: 20 nM
Mus musculus [20]
  Activity: Active
